Source: PubChem BioAssay
Runt-SMMHC FRET: inhibitors of RUNX1 Runt–CBFb-SMMHC binding, primary screen, biochemical, FRET, Cerulean-Runt, Venus-CBFb-SMMHC, uHTS. Cerulean-Runt/Venus-CBFb-SMMHC FRET ratio 530/480, 1 h. inhibition, % at 20 µM. 0.74% of 220,000 active;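 active means mean inhibition across duplicate retests at 20 µM reaching about 50%, limit read from the data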;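 further: 0% = DMSO wells and 100% = wells with excess untagged CBFb-SMMHC; inhibitors lower the FRET ratio by blocking Runt binding to CBFb-SMMHC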
RBBP9 inh: human RBBP9 inhibitors, primary screen, biochemical, fluorescence polarization, FP-Rh probe, HTS; 0.2% of 220,000 active; recombinant RBBP9; AID 1515, 2009; Serine hydrolase RBBP9 (Homo sapiens), O75884; inhibition, % at 7.94 µM;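 active means inhibition above the campaign mean of all tested compounds plus 3 SD, cut at about 14% in these data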;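 further: plate controls were DMSO wells with RBBP9 for no effect and wells lacking RBBP9 protein for full effect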
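Material: RBBP9 protein. Amount: RBBP9 at 2.5 µM in dispensed solution, before mixing. Schedule: 30 min then 45 min, 25 °C. Medium: Tris buffer pH 8.0, NaCl, Pluronic. Measured by: fluorescence polarization. Measure: percent inhibition from mP, scaled between DMSO and no-protein wells. Replication: one well per compound.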
RanGTP-Impb inh: inhibitors of RanGTP-importin-beta interaction, primary screen, biochemical, FRET, CFP-Ran, YFP-importin-beta, homogeneous. inhibition, % (test concentration not listed). 1.1% of 300,000 active. cell-free CFP-Ran/YFP-importin-beta FRET ratio. Ran GTPase (GTP-bound) - importin-beta complex;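 active means more than half of the replicate wells show a fall in the fluorescence ratio signal beyond about 16%, limit read from the data, passing the limit was not always enough; inconclusive means exactly half of the replicate wells pass the set limit; inactive means fewer than half of replicates pass the limit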;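 further: 0% = DMSO wells and 100% = Ran loaded with GDP instead of GTP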
Hck-Nef inh: inhibitors of Nef-activated human Hck kinase, primary screen, biochemical, Z-Lyte FRET, 384-well, Hck-YEEI; Tyrosine-protein kinase HCK (Homo sapiens), P08631; 0.68% of 220,000 active; inhibition, % at 20 µM; AID 463187, 2010; Recombinant Hck-YEEI plus Nef, Z-Lyte FRET kinase assay;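 active means Hck-Nef kinase inhibition above about 50%, limit read from the data; inactive means inhibition below that limit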;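 further: 0% = DMSO with Hck plus Nef and 100% = Hck alone without Nef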
Target sequence (P08631 whole entry, looked up): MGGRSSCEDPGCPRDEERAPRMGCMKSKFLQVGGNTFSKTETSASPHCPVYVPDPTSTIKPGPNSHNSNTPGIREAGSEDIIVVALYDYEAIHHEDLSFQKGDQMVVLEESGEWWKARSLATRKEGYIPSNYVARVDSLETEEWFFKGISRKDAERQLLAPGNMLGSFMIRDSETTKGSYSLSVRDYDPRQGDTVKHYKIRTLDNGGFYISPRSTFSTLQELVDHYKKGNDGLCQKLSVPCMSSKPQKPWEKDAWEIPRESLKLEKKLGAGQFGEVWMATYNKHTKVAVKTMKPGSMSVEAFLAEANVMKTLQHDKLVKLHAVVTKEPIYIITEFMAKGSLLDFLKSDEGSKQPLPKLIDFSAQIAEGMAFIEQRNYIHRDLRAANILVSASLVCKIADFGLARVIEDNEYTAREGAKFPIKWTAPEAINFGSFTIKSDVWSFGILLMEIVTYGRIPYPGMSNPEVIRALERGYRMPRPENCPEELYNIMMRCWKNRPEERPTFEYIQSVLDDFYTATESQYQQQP
Runt-CBFb FRET: inhibitors of RUNX1 Runt–CBFb binding, primary screen, biochemical, FRET, Cerulean-Runt, Venus-CBFb, uHTS | 0.46% of 220,000 active | inhibition, % at 20 µM | Cerulean-Runt/Venus-CBFb FRET ratio 530/480, 1 h | AID 1496, 2009;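 active means inhibition over about 50% at 20 µM in the single-dose screen, limit read from the data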;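 further: 0% = DMSO wells and 100% = excess unlabeled CBFb competitor control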
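Schedule: protein complex preformed 1 h, compound exposure 1 h, room temperature, dark; test system: Cerulean-labeled Runt domain protein; amount: 100 nM per protein; buffer or medium: Tris 50 mM pH 7.5, KCl, K2SO4, 0.01% BSA; read-out: loss of energy transfer signal; detection: FRET fluorescence; controls: 5 µM unlabeled CBFb as full-inhibition high control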
M18AAP inhibitor: PfM18AAP inhibitors, malaria aminopeptidase, primary screen, biochemical, QFRET, recombinant enzyme. H-Glu-NHMec fluorogenic cleavage. 1.2% of 290,000 active. M18 aspartyl aminopeptidase (Plasmodium falciparum 3D7). inhibition, % at 7.35 µM;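 active means inhibition above the campaign mean inhibition over all tested compounds plus 3 SD, cut at about 28% in these data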;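 further: 0% = plate median of test compound wells and 100% = 2 mM ZnCl2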
Starred values were filed as active, the others as inactive; ? = inconclusive; · = not tested or not shown. In the library only some 2.9% were active in any assay of this set; here they are far more common.

SMILES	Runt-SMMHC FRET	RBBP9 inh	RanGTP-Impb inh	Hck-Nef inh	Runt-CBFb FRET	M18AAP inhibitor
COc1cc(Br)cc(/C=N/NC(=O)Cc2ccccc2)c1O	·	·	-2	·	·	·
CC(C)N1CCc2c(sc(NC(=O)c3ccc(S(=O)(=O)N4CCOCC4)cc3)c2C#N)C1	29	-1	43*	-1	15	3
O=C(O)c1ccc(Oc2c(C(F)(F)F)oc3cc(O)ccc3c2=O)cc1	-13	-8	24*	17	-3	5
CN(C)c1ccc(/C=C(\C#N)C(=O)NCc2ccco2)cc1	58*	-7	?	4	90*	-8
Cc1cccc(OCC(=O)NCCCNC(=O)c2ccc(C)nc2)c1	·	·	0	·	·	5
COc1ccccc1C(=O)Nc1ccccc1SC(=O)c1ccccc1OC	·	·	-4	·	·	31*
COc1ccc(NC(=O)CSc2ccc3nnc(-c4ccccn4)n3n2)cc1OC	·	·	0	·	·	-1
COc1ccc2oc(C(=O)OCC(=O)N(C)C3CCS(=O)(=O)C3)c(C)c2c1 (stereo unspecified)	·	·	2	·	·	·
CCC1(C)N(O)C(C)(C)C(c2ccc(F)cc2)=[N+]1[O-] (stereo unspecified)	-5	4	-2	1	1	29*
Cc1cccc(N/N=C(\C(N)=O)C2=NC(C)(C)Cc3ccccc32)c1	-2	2	4	65*	-7	1
Cc1ccc(NC(=S)NCC2CCN(C(C)c3ccccc3)C2)cc1 (stereo unspecified)	2	-6	-3	-12	5	3
CN(CC(=O)Nc1cccnc1)S(=O)(=O)c1ccc(Br)cc1	·	·	3	·	·	-4
C=CCn1c(-c2cccc(OC)c2OC)n[nH]c1=S	9	0	0	-8	5	17
COc1ccc(CCNC(=S)Nc2cccc(C)c2C)cc1	5	-10	27*	5	0	7
Cc1ccccc1-n1c(-c2ccco2)n[nH]c1=S	6	-8	6	6	9	30*
Cc1cc(C(=O)COC(=O)c2ccccc2Br)c(C)n1CC1CCCO1 (stereo unspecified)	0	-5	-1	25	-1	-4
Fc1cccc(/C=N/Nc2ccccn2)c1	-8	-4	4	26	-1	-1
N#Cc1cccc(N=c2ssnc2Cl)c1	35	-4	2	-14	14	29*
COc1cc(F)ccc1S(=O)(=O)N1CCN(c2ccccc2)CC1	·	·	-7	·	·	-1
COc1ccccc1[C@@H]1C(c2cccc(Cl)c2)=NN(c2ccccc2)[C@H]1C(=O)N1CCOC1=O	73*	1	27*	8	32	1
CCOCCCn1c(=NC(C)=O)c(C#N)cc2c(=O)n3cccc(C)c3nc21	88*	1	123*	36	59*	-9
CCC(CC)c1nnc(NC(=O)C2COc3ccccc3O2)s1 (stereo unspecified)	1	-6	21*	0	-1	2
COc1cccc(/C(O)=C/c2nc3ccc(C(=O)NCCc4cccc(C)c4)cc3[nH]c2=O)c1	-54	-15	43*	0	-4	-7
C/C(=N/OC(=O)c1ccc(Cl)cc1Cl)c1oc(C)nc1C	2	-6	2	10	0	0
CCc1ccc(/C=C2\Oc3c(ccc(O)c3CN3CCN(CCO)CC3)C2=O)cc1	81*	0	12	-21	12	5
